The list is not random: actives were taken first. Their share in the collection is about 2.3%.
MPTP block: inhibitors of mitochondrial permeability transition pore; isolated mouse mitochondria, Ca2+ swelling absorbance, 30 min; inhibition, % at 10 µM; 360,000 compounds, 1.4% hits; AID 602449;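 active means inhibition of 50% or more, scaled per plate between neutral and stimulator controls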
MT1-MMP act inh: inhibitors of human MT1-MMP activation; P50281; 360,000 compounds, 0.061% hits; GFP/RFP ratio change, % at 20 µM; HT1080 RFP-PRO-GFP cells, GFP/RFP ratio fluorescence, overnight; percent of plate control window, DMSO zero; AID 651647;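 active means GFP/RFP ratio change of at least 30% with cell ATP level not reduced by more than half and red fluorescence within 50% of control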
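Assay system – RFP-PRO-GFP reporter HT1080 cells · Compound dosing – single dose of 20 µM compound, 1% DMSO final · Incubation – overnight compound exposure at 37 °C · Measure – GFP/RFP fluorescence ratio · Benchmarks – DMSO wells and RFP-L50D-GFP cells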
ATG4B inhibitor: ATG4B (human) cysteine protease inhibition; inhibition, % at 8.33 µM; Q9Y4P1; ATG4B cleavage of LC3-PLA2, NBD-HPC fluorescence, 1 h; 340,000 compounds, 0.51% hits; in the data active means inhibition above about 40%
Target sequence (Q9Y4P1 whole entry, looked up): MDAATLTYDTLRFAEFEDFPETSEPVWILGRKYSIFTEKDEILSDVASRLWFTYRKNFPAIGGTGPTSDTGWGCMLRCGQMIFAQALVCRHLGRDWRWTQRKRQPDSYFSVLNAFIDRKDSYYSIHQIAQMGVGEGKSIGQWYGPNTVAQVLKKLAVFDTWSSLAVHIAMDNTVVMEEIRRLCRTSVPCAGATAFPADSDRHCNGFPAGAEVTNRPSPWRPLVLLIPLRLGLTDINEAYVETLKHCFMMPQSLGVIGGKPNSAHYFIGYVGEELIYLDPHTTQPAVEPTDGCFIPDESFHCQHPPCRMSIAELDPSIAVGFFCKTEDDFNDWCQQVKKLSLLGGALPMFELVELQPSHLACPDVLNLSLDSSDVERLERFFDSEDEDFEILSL
SKN-1 block: C. elegans SKN-1 inhibition; C. elegans VP596 Pgst-4::GFP/RFP ratio, acrylamide-induced, 24 h; inhibition, % at 21.8 µM; 360,000 compounds, 0.49% hits;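 active means interference check ratio from 0.5 to 1.5 plus GFP to RFP signal ratio inhibition reaching or exceeding a fixed threshold, cut at about 30% in these data, passing the limit was not always enough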
MPTP counter: Rhodamine 123 counter-screen of mitochondrial pore hits; shares compounds with MPTP block; isolated mitochondria, membrane potential, Rhodamine 123 fluorescence; inhibition, % at 10 µM; 5,000 compounds, 78% hits; AID 624504; in the data active means inhibition above about 22%
MPTP swell DR: MPTP inhibition, dose response swelling confirmation; 780 compounds, 58% hits; AID 651561; shares compounds with MPTP block; isolated mitochondria swelling, absorbance; IC50, µM; in the data active means IC50 below about 20 µM
MPTP cs DR: active in counter-screen for permeability transition pore inhibitors; isolated mitochondria counterscreen, fluorescence read-out; IC50, µM; shares compounds with MPTP block; 780 compounds, 49% hits; in the data active means IC50 below about 80 µM
A number is an active result; . = inactive; / = not tested or not shown.

SMILES	MPTP block	MT1-MMP act inh	ATG4B inhibitor	SKN-1 block	MPTP counter	others
O=C(Nc1nnc(-c2ccc(Cl)cc2)o1)Nc1ccccc1Cl	.	.	.	.	/
CC(=O)c1c(C)[nH]c(C(=O)OCC(=O)Nc2ccc(C)cc2[N+](=O)[O-])c1C	99.9	.	.	.	90.3
Cc1cc(/C=N/n2cnnc2)c(C)n1-c1ccc(OCc2ccc(Cl)cc2)cc1	114	.	.	.	100
COc1ccc(-c2[nH]nc3c2C(c2ccccc2OC(=O)N2CCOCC2)C(C#N)=C(N)O3)cc1 (stereo unspecified)	.	.	.	.	/
Cc1nnc(Cc2ccccc2)c2n[nH]c(C)c12	.	.	/	.	/
CN1CCN(C(=O)CSc2ccc(C(F)(F)F)cc2[N+](=O)[O-])CC1	.	.	.	.	/
CCOc1ccc(NC(=O)[C@H](Cc2ccccc2)NC(=O)C2CCNCC2)cc1	.	.	.	.	/
CC(C)CCNC(=O)Nc1ccc2c(c1)N(C)C(=O)CS2	.	.	.	.	/
COC(=O)/C=C1/N/C(=N\c2nc(C)cc(C)n2)N(c2ccc(Cl)cc2)C1=O	.	.	.	.	/
CCc1nc2c(cnn2-c2ccc(F)cc2)c(=O)n1-c1ccc(N2CCC(C)CC2)cc1	76	.	.	.	.	MPTP swell DR=7.3;MPTP cs DR=21
CN1CCN(CCCN2c3ccccc3Sc3ccc(Cl)cc32)CC1	92	.	.	.	.
CC1CCCCC1NC(=S)Nc1ccc(Cl)cc1Cl (stereo unspecified)	93	.	.	.	87
CC(C)(C)c1ccc(C(=O)N2CCN(c3nc4ccccc4o3)CC2)cc1	52	.	.	.	44
CCc1c(C2(O)CCCCC2)[nH]c2cc(C(F)(F)F)ccc12	82	.	.	.	86
O=C(NCc1ccc(Cl)cc1Cl)Nc1ccccc1	80	.	.	.	94
CCN(CC)CCNc1cc(C)c(C#N)c2nc3ccccc3n12	.	.	.	.	/
Cc1cc(C(=O)NNC(=S)NCc2ccco2)n(C)n1	.	.	.	.	/
CCCCNC(=S)NCC(c1ccccc1)c1c[nH]c2ccccc12 (stereo unspecified)	.	.	.	.	/
C[C@H](NC(=O)N1CCn2c1nc1ccccc12)C(=O)NCCc1ccccc1	.	.	.	.	/
Cc1cccc(C)c1NC(=O)C1c2ccccc2OCC(=O)N1Cc1ccc2c(c1)OCO2 (stereo unspecified)	.	.	/	.	/
COc1ccc([N+](=O)[O-])cc1NC(=O)CSc1ccc2ccccc2c1	62	.	.	.	31
COC(=O)c1ccc(/C=C2/SC(=S)N(CCCC(=O)Nc3ccccn3)C2=O)cc1	.	.	.	.	/
CC(C)N(CCC(=O)c1ccc2ccccc2c1)Cc1ccccc1	99	.	.	.	.
Cc1cccc(CSCCNC(=S)Nc2ccccc2)c1	82	.	.	.	79
COCC(C)NS(=O)(=O)c1ccc(NC(=O)c2ccccn2)cc1 (stereo unspecified)	.	.	.	.	/
SMILES	MPTP block	MT1-MMP act inh	ATG4B inhibitor	SKN-1 block	MPTP counter	others
OC(CN1CCCCCC1)CN(c1ccccc1)c1ccccc1 (stereo unspecified)	67	.	.	.	51
O=C(Nc1ccc(C(=O)NC2CCCCC2)cc1)c1cccnc1	.	.	.	.	/
O=C(NCc1ccccc1Cl)[C@H]1CCCN1C(=O)[C@H]1CCCN1C(=O)c1ccc(Cl)cc1	.	.	/	.	/
N#Cc1cccc(NC(=O)c2cc(C3CCCCN3S(=O)(=O)c3cccc4cccnc34)on2)c1 (stereo unspecified)	.	.	/	.	/
CCC(NC(=O)c1ccc2nc(Cc3ccc(OC)cc3)oc2c1)c1ccncc1 (stereo unspecified)	66	.	.	.	76
N=C(N)SCc1cn(-c2ccccc2)nc1-c1ccc(Br)cc1	76.4	.	.	.	.
O=C(Nc1cccc(F)c1)c1c(F)c(F)c(F)c(F)c1F	65	.	.	.	81
